{"data": "Published values of several laboratories", "lecA": "PA-I galactophilic lectin (lecA, Pseudomonas aeruginosa, UniProt Q05097)", "Oprd1": "Delta-type opioid receptor (Oprd1, Mus musculus, UniProt P32300)", "CHRM2": "Muscarinic acetylcholine receptor M2 (CHRM2, Homo sapiens, UniProt P08172)"}
{"Compound": "CC(C)C[C@H](NC(=O)CNC(=O)[C@H](C)NC(=O)c1ccc(S[C@@H]2O[C@H](CO)[C@H](O)[C@H](O)[C@H]2O)cc1)C(=O)N[C@@H](C)C(=O)NC[C@@H]1CCN(c2cc3c(cc2F)c(=O)c(C(=O)O)cn3C2CC2)C1", "target": "lecA", "test": "ligand displacement, FP", "quantity": "Ki", "value": "11.2 µM"}
{"Compound": "N[C@H](CO)Cc1ccccc1", "target": "Phenylalanine-4-hydroxylase (Pah, Rattus norvegicus, UniProt P04176)", "test": "binding, fluorescence", "conditions": "pH 7.5", "quantity": "Kd", "value": "10600 µM"}
{"Compound": "CC[C@H](C)[C@H](NC(=O)[C@H](Cc1ccccc1)NC(=O)[C@H](CC(=O)O)NC(=O)[C@H](CCCNC(=N)N)NC(=O)[C@@H](NC(=O)[C@H](C)NC(=O)[C@H](CC(C)C)NC(=O)[C@H](CC(N)=O)NC(=O)[C@H](CC(=O)O)NC(=O)[C@H](CC(C)C)NC(=O)[C@@H](NC(=O)[C@@H](NC(=O)[C@H](CO)NC(=O)[C@H](CCSC)NC(=O)[C@H](CCC(=O)O)NC(=O)[C@H](CC(=O)O)NC(=O)[C@H](CO)NC(=O)[C@H](Cc1ccccc1)NC(=O)[C@H](CO)NC(=O)CNC(=O)[C@H](CC(=O)O)NC(=O)[C@H](C)NC(=O)[C@@H](N)Cc1c[nH]cn1)[C@@H](C)O)[C@@H](C)CC)[C@@H](C)O)C(=O)N[C@@H](CC(N)=O)C(=O)N[C@@H](Cc1c[nH]c2ccccc12)C(=O)N[C@@H](CC(C)C)C(=O)N[C@H](C(=O)N[C@@H](CCC(N)=O)C(=O)N[C@H](C(=O)N[C@@H](CCCCN)C(=O)N[C@H](C(=O)N[C@H](C(=O)N[C@@H](CC(=O)O)C(=O)O)[C@@H](C)O)[C@@H](C)CC)[C@@H](C)O)[C@@H](C)CC", "target": "Gastric inhibitory polypeptide receptor (Mus musculus, UniProt Q0P543)", "test": "reporter gene, agonist, luciferase", "quantity": "EC50", "value": "> 1 µM"}
{"Compound": "Cc1nccc2c1[nH]c1ccccc12", "target": "Amine oxidase [flavin-containing] A (Maoa, Rattus norvegicus, UniProt P21396)", "test": "enzyme activity, inhibitor", "quantity": "Ki", "value": "0.75 µM"}
{"Compound": "CC(=O)NC[C@H](NC(=O)[C@H](CCCNC(=N)N)NC(=O)[C@H](CCCNC(=N)N)NC(=O)[C@H](CC(C)C)NC(=O)[C@H](Cc1ccccc1)NC(=O)CNC(=O)CNC(=O)[C@H](Cc1ccc(O)cc1)NCc1ccccc1)C(=O)N[C@@H](CCCNC(=N)N)C(=O)N1CCC[C@H]1C(=O)N[C@@H](CCCCN)C(N)=O", "target": "Oprd1", "test": "ligand displacement, radioligand", "conditions": "cell membranes", "quantity": "Ki", "value": "2.29 µM"}
{"Compound": "CC(C)[C@H](NC(=O)[C@H](CCCCN)NC(=O)[C@@H](NC(=O)[C@@H]1CCCN1C(=O)[C@H](CCCNC(=N)N)NC(=O)CNC(=O)[C@@H](NC(=O)[C@@H](NC(=O)CNC(=O)[C@H](CO)NC(=O)CNC(=O)CCCC[C@@H]1SC[C@@H]2NC(=O)N[C@@H]21)[C@@H](C)O)[C@@H](C)O)[C@@H](C)O)C(=O)N[C@@H](Cc1ccccc1)C(=O)N[C@H](C(=O)N1CCC[C@H]1C(=O)N1CCC[C@H]1C(=O)N[C@@H](Cc1ccccc1)C(=O)N[C@@H](CCCCN)C(=O)N[C@H](C(=O)N[C@@H](CCCCN)C(=O)N[C@@H](CO)C(=O)N[C@@H](Cc1c[nH]cn1)C(=O)N[C@@H](Cc1ccccc1)C(=O)N[C@@H](Cc1c[nH]cn1)C(N)=O)[C@@H](C)O)C(C)C", "target": "DMC1 (Homo sapiens, UniProt Q14565)", "test": "binding, BLI", "quantity": "Kd", "value": "0.0013 µM"}
{"Compound": "COc1cc(C(=O)N2CC[C@@H](O)[C@@H](N)C2)cc2nc(-c3cc4ccccc4n3CC3CC3)n(C)c12", "target": "CHRM2", "test": "calcium signal, agonist", "quantity": "EC50", "value": "> 15.8 µM"}
{"Compound": "Cc1cc(O)cc(C)c1C[C@H](N)C(=O)N[C@H](C)C(=O)N[C@@H](Cc1ccccc1)C(=O)N[C@@H](CCCN)C(N)=O", "target": "Oprd1", "test": "ligand displacement, radioligand", "conditions": "cell membranes", "quantity": "Ki", "value": "0.06 µM"}
{"Compound": "CC(C)C[C@H](NC(=O)[C@H](Cc1ccccc1)NC(=O)[C@H](Cc1ccc(O)cc1)NC(=O)CNC(=O)[C@H](CCCCN)NC(=O)[C@H](CO)NC(=O)[C@H](CCC(N)=O)NC(=O)CNC(=O)[C@@H](NC(=O)[C@H](CO)NC(=O)[C@@H]1CCCN1C(=O)[C@H](CO)NC(=O)[C@H](CCC(N)=O)NC(=O)[C@H](Cc1ccc(O)cc1)NC(=O)[C@H](CCC(=O)O)NC(=O)[C@H](C)NC(=O)[C@H](CCCCN)NC(=O)[C@@H](N)Cc1ccccc1)C(C)C)C(=O)N[C@@H](Cc1ccccc1)C(=O)N[C@@H](CCCNC(=N)N)C(=O)N1CCC[C@H]1C(=O)N[C@@H](CCCNC(=N)N)C(=O)N[C@@H](CC(N)=O)C(N)=O", "target": "Neuromedin-U receptor 1 (Mus musculus, UniProt O55040)", "test": "inositol phosphate, agonist", "quantity": "EC50", "value": "0.000166 µM"}
{"Compound": "CC(C)C[C@H](NC(=O)CNC(=O)[C@H](C)NC(=O)c1ccc(S[C@@H]2O[C@H](CO)[C@H](O)[C@H](O)[C@H]2O)cc1)C(=O)N[C@@H](C)C(=O)N1CCN(c2cc3c(cc2F)c(=O)c(C(=O)O)cn3C2CC2)CC1", "target": "lecA", "test": "ligand displacement, FP", "quantity": "Ki", "value": "12.9 µM"}
{"Compound": "CC(C)[C@@H](Nc1nc(Cl)nc2c1ncn2[C@H]1[C@H](O)[C@H](O)[C@]2(CN)C[C@H]12)C1CC1", "target": "CHRM2", "test": "ligand displacement, radioligand", "quantity": "Ki", "value": "> 6.6 µM"}
